Screening data: PubChem, several laboratories
Fibroblast inh = antiproliferative effect on LL 47 fibroblasts – human, LL 47 cells, CellTiter-Glo luminescence, primary screen | LL 47 human lung fibroblast viability, ATP luminescence; active compounds read low | viability, % at 10 µM | 85,000 tested, 1.1% active | AID 719, 2007;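 active = viability at or below 50% in the single dose screen; inactive = viability above 50%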;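 also: compound exposure lasted 72 h before the ATP readout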
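Test system: LL 47 human lung fibroblasts / Quantity: 1,150 cells in each well / Medium: IMEM growth medium with 15% fetal bovine serum / Incubation: 72 h compound exposure at 37 °C after overnight plating / Detection: CellTiter-Glo luminescence measuring cellular ATP / Read-out: % viability versus median cells-only luminescence / Benchmarks: cell-only wells, no compound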
tolC growth inh = growth inhibitors of E. coli tolC mutant, primary screen, strain BW25113 ΔtolC::kan, 384-well; OD615; growth inhibition, % at 10 µM (by protocol); 65,000 tested, 2.2% active; AID 573, 2007;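 active = growth inhibition at or above a cutoff equal to the mean over every tested compound plus 3 SD, cut at about 60% in these data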;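 also: growth measured after 20 h incubation at 37 °C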
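Doses: one dose of 10 µM final / Material: E. coli BW25113 ΔtolC::kan, tolC deletion mutant strain / Buffer or medium: LB with kanamycin 50 µg/mL / Evaluation: percent growth inhibition / Detection: optical density read at 615 nm / Incubation: 37 °C, 20 h exposure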
Jurkat tox 60K = cytotoxicity toward Jurkat T cells, primary screen, cytotoxicity control, cell-based, Jurkat E6.1, 60K MLSMR library | Jurkat E6.1 viability, ATP luminescence, 48 h | inhibition, % at 4 µM | 56,000 tested, 1.2% active;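 active = inhibition above the mean inhibition of all tested compounds plus 3 SD, cut at about 28% in these data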
H69AR inhibit = proliferation blockers of H69AR lung cancer cells, primary screen, cell-based, human, 86K library | 85,000 tested, 6% active | H69AR lung tumor viability, ATP luminescence, 72 h; active compounds read low | viability, % at 10 µM;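 active = viability at or below 40%; inactive = viability above 40%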;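 also: multidrug resistant small cell line overexpressing MRP-1 efflux transporter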
HUVEC prolif 384 = inhibitors of HUVEC proliferation, primary screen, cell-based, 384-well | CellTiter-Glo luminescence, 72 h; active compounds read low | viability, % at 10 µM (by protocol) | 86,000 tested, 1.1% active | AID 648, 2007;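 active = viability at or below 30%; inactive = viability above 30%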
E coli WT exp = growth inhibitors of wild-type E. coli, primary screen, strain BW25113, expanded library, OD600; 98,000 tested, 0.15% active; growth inhibition, % at 100 µM; OD600 absorbance;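 active = growth inhibition above about 50% at one test dose, limit read from the data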;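 also: growth measured after 20 h incubation at 37 °C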
A number is an active result; i = inactive; nt = no result shown. Compounds with a hit are over-represented: about 6.4% of the library has one in this group of screens.

SMILES	Fibroblast inh	tolC growth inh	Jurkat tox 60K	H69AR inhibit	HUVEC prolif 384	E coli WT exp
CCn1c(SCC(=O)Nc2ccccc2OC)nc2ccccc2c1=O	i	nt	nt	i	i	i
Cc1cc(=O)oc2cc(NC(=O)CCCC(=O)O)ccc12	i	i	i	i	i	i
COc1ccc(NC(=O)CCNS(=O)(=O)c2ccc(Br)s2)cc1	nt	nt	nt	nt	nt	i
CS(=O)(=O)N1CCN(c2ccccc2NC(=O)c2ccc(-c3ccc(Cl)cc3Cl)o2)CC1	i	i	i	i	i	i
Cc1onc(-c2ccccc2)c1C(=O)Nc1cc(C(F)(F)F)ccc1N1CCOCC1	47.6	i	87.4	22.7	i	i
CCCC1=Nc2cc(C(=O)NCCCOC(C)C)ccc2Sc2ccccc21	i	nt	nt	16.4	i	i
O=c1c2ccccc2nc(SCc2cc(F)ccc2F)n1C1CCCC1	nt	nt	nt	nt	nt	i
COc1cc(C(=O)Nc2nc(N)n(-c3ccccc3)n2)cc(OC)c1OC	i	i	i	i	i	i
COC(=O)c1ccc(Cl)c(NC(=O)NC23CC4CC(CC(C4)C2)C3)c1	i	nt	nt	i	i	i
COC(=O)[C@H](CCSC)NC(=O)NCc1ccc(S(N)(=O)=O)cc1	i	i	i	1.9	i	i
CC(/C=C/c1ccc2c(c1)OCO2)=N\NC(=O)c1cccc([N+](=O)[O-])c1	28	nt	nt	7.3	i	i
CCOC(=O)C1CCN(Cc2cn[nH]c2-c2ccc(C)cc2)CC1	i	91.7	i	i	i	i
O=C(CN1C(=O)C2(OCCO2)c2ccccc21)c1ccc(Cl)cc1	nt	i	nt	nt	nt	i
CN(CCCC(=O)Nc1ccncc1)S(=O)(=O)c1ccc(Cl)cc1	i	i	44.8	i	i	i
COc1ccccc1NC(=O)CCN1CCN(Cc2ccccc2)CC1	i	nt	nt	i	i	i
COC(=O)c1ccc(C)c(NS(=O)(=O)c2ccc(OC)cc2)c1	i	i	nt	37	i	i
CCC(=O)c1ccc(N2CCN(C(=O)c3cc([N+](=O)[O-])ccc3N3CCN(C)CC3)CC2)c(F)c1	nt	nt	nt	nt	nt	i
N=c1n(Cc2ccccc2)c2ccccc2n1CC(O)c1ccco1 (centres undefined)	i	i	i	i	i	i
Cc1cc(NC(=O)c2cc(-c3ccccn3)nc3ccccc23)no1	i	i	i	i	i	i
CCCCCSc1nc2c(cnn2-c2ccccc2)c(=O)[nH]1	i	i	i	26.5	i	i
O=C(Nc1ccc(Cl)cc1)N1CCC(c2nc(-c3cccs3)no2)CC1	i	100	i	i	i	i
c1ccc(-c2nc(NCCCN3CCOCC3)c3ccccc3n2)cc1	i	i	i	26	i	i
Cn1c(/C(C#N)=N/O)nc2ccccc21	i	nt	nt	i	i	nt
CNc1ccc(Br)cc(C(=O)/C=C/c2cccc(OC)c2OC)c1=O	i	nt	nt	5.3	i	nt
CCOC(=O)c1sc(=S)sc1SCc1cccc(C(F)(F)F)c1	i	nt	nt	i	i	i
SMILES	Fibroblast inh	tolC growth inh	Jurkat tox 60K	H69AR inhibit	HUVEC prolif 384	E coli WT exp
Cc1cnc(SCCc2ccncc2)nc1C	nt	i	i	nt	nt	i
CC1CN(S(=O)(=O)c2ccc(-c3nc4ccccc4s3)cc2)CC(C)O1 (centres undefined)	i	i	nt	i	i	i
COc1ccc(-c2cn3cc(C)ccc3n2)cc1OC	i	i	i	38.9	i	i
O=C(CSc1nnnn1C1CCCCC1)Nc1nc2c(s1)CCCC2	i	98.3	i	i	i	i
O=c1[nH]c2ccccc2n1CCCSc1cnc2ccccc2n1	i	i	i	38.3	i	i
CSc1nc2ccccc2n1Cc1c(Cl)cccc1Cl	i	nt	nt	36	i	i
O=C(O)CC(=O)Nc1cc(Cl)ccc1O	i	nt	nt	i	i	i
COC(=O)c1cc(OC)c(OC)cc1NC(=O)c1ccc(C)cc1	i	nt	nt	16	i	i
COC(=O)c1cc(NCc2ccc3c(c2)OCO3)ccc1N1CCOCC1	i	nt	i	i	i	i
CCOC(=O)CSC1=C(C#N)C(=O)NC(c2ccc(OC)cc2)S1 (centres undefined)	i	nt	nt	2.2	i	i
Cc1ccc(-c2nnc(-c3ccccc3)o2)cc1Br	i	i	nt	i	i	nt
C=CCn1c(CNC(=O)c2ccco2)nnc1SCC(=O)N1c2ccccc2Sc2ccccc21	i	nt	nt	34.0	i	i
Cc1ccc2[nH]c(=O)c(CN(CCN3CCOCC3)C(=O)Nc3ccc(F)cc3)cc2c1	i	i	i	39.2	i	i
COc1ccccc1N1CCN(C(=O)c2cc(-c3cccc(Cl)c3)on2)CC1	i	69	i	i	i	i
COc1ccc(-c2noc(CCCc3ccccc3)n2)cc1OC	i	62	i	i	i	i
O=C(Nc1ccc(N2CCOCC2)cc1)C1CCN(S(=O)(=O)Cc2ccccc2)CC1	i	i	i	i	i	i
COc1ccc(C2=NOC(C(=O)NCc3cccs3)C2)cc1OC (centres undefined)	i	nt	nt	24.2	i	i
O=C1C(N2CCOCC2)=C(n2nnc3ccccc32)C(=O)c2ccccc21	2.4	nt	nt	1.4	2.2	i
CCOC(=O)Cn1c(=N)n(CCOc2cccc(C)c2)c2ccccc21	i	i	i	i	i	i
Cc1ccc2[nH]c(C)c(/C=N/Nc3nc4ccccc4s3)c2c1	i	nt	nt	4.6	i	i
CCOc1cccc(-c2nnc3sc(-c4ccco4)nn23)c1	i	i	nt	i	i	nt
COc1cc2c(C(=O)N3CCN(C4CCCCC4)CC3)cn(CC(C)C)c(=O)c2cc1OC	i	i	i	i	i	i
Cc1ccc(SCc2[nH]nc3c2C2(C(=O)N(C)c4ccccc42)C(C#N)=C(N)O3)cc1 (centres undefined)	i	i	i	i	i	i
CCN1CCc2nc(NC(=O)c3ccccc3)sc2C1	nt	nt	nt	nt	nt	i
CCN1C(=O)C(O)(C2COC(C)(C)CC2=O)c2ccccc21 (centres undefined)	i	nt	nt	i	i	i
CN(c1ccccc1)c1nc(N2CCCC2)nc(-n2ccnc2)n1	i	96.2	i	39.5	i	i
CCn1ccc(C(=O)NC2C(=O)N3C(C(=O)O)=C(C)CSC23)n1 (centres undefined)	nt	nt	nt	nt	nt	i
Cc1ccc(/C=C2/SC(=S)N(CC(=O)Nc3ncc(Cc4ccc(C)cc4)s3)C2=O)cc1	i	nt	nt	4.0	i	i
CCOc1ccc(C(F)(F)F)cc1NC(=O)COc1ccc(C(F)(F)F)cc1[N+](=O)[O-]	nt	nt	nt	nt	nt	i
O=C(Nc1nccs1)c1ccc(S(=O)(=O)NCC2CCCCC2)cc1	i	i	37	i	i	i
